Assay results taken from ChEMBL document CHEMBL1629684, “Effects of ravuconazole treatment on parasite load and immune response in dogs experimentally infected with Trypanosoma cruzi” (Antimicrob Agents Chemother, 2010).
Active and inactive are the calls of the source.

Key:
Canis familiaris [1] = test: Immunostimulatory activity in mongrel dog infected with Trypanosoma cruzi Berenice-78 assessed as production of antibody IgG2 at 12 mg/kg, po BID for 90 days measured up to 30 days by ELISA; type: functional, organism-based; design: dose 12 mg/kg; conditions: Canis lupus familiaris
Method in brief: (§1)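 Serum was taken before inoculation and then monthly until 6 months posttreatment, and stored at −80°C. ELISA plates were coated with alkaline extract of Y-strain parasites grown to exponential phase in LIT medium. Bound total IgG or IgG2 was detected with peroxidase-labeled anti-dog conjugates and read at 490 nm. Cutoff was the mean absorbance of 10 uninfected dogs plus 2 SD.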

Canis familiaris [2] = test: Immunostimulatory activity in mongrel dog infected with Trypanosoma cruzi Y assessed as production of antibody IgG2 at 12 mg/kg, po BID for 90 days measured after 6 months by ELISA; type: functional, organism-based; design: dose 12 mg/kg; conditions: Canis lupus familiaris; method in brief: as §1
Canis familiaris [3] = test: Toxicity in mongrel dog infected with Trypanosoma cruzi Berenice-78 assessed as weight loss at 7 mg/kg, po BID for 90 days started 12 to 22 days postinfection measured after 1 day; type: organism-based, Canis lupus familiaris; design: dose 7 mg/kg, route oral; conditions: in vivo, 24 h
Method in brief: (§2)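 Body weight gain, in kg, was recorded for infected dogs 1 day and 6 months after the end of oral b.i.d. treatment. Treated animals were compared with infected untreated and noninfected control groups.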

Canis familiaris [4] = test: Immunostimulatory activity in mongrel dog infected with Trypanosoma cruzi Berenice-78 assessed as production of antibody IgG at 7 mg/kg, po BID for 90 days measured after 6 months by ELISA; type: functional, organism-based; design: dose 7 mg/kg; conditions: Canis lupus familiaris; method in brief: as §1
Canis familiaris [5] = test: Toxicity in mongrel dog infected with Trypanosoma cruzi Berenice-78 assessed as weight loss at 7 mg/kg, po BID for 90 days started 12 to 22 days postinfection measured after 6 months; type: organism-based, Canis lupus familiaris; design: dose 7 mg/kg, route oral; conditions: in vivo, 4383 h; method in brief: as §2
Trypanosoma cruzi [6] = test: Antimicrobial activity against Trypanosoma cruzi Berenice-78 infected in mongrel dog assessed as survival of dog at 7 mg/kg, po BID started 12 to 22 days postinfection measured after 1 day; type: functional
Method in brief: (§3)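 Four-month-old mongrel dogs (five per group) received 2.0 × 10^3 Y or Berenice-78 bloodstream trypomastigotes/kg. Oral dosing began 12–22 days postinfection, when parasitemia was detected by fresh blood examination: 12 mg/kg q12h for 90 days, or 7 mg/kg q12h for 60 days. Ear-vein blood was checked from day 10. Mortality was expressed as the cumulative percentage of dead animals.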

Canis familiaris [7] = test: Immunostimulatory activity in mongrel dog infected with Trypanosoma cruzi Berenice-78 assessed as production of antibody IgG2 at 7 mg/kg, po BID for 90 days measured up to 30 days by ELISA; type: functional, organism-based; design: dose 7 mg/kg; conditions: Canis lupus familiaris; method in brief: as §1
Trypanosoma cruzi [8] = test: Antimicrobial activity against Trypanosoma cruzi Y infected in mongrel dog assessed as survival of dog at 7 mg/kg, po BID started 12 to 22 days postinfection measured after 1 day; type: functional; method in brief: as §3
Canis familiaris [9] = test: Immunostimulatory activity in mongrel dog infected with Trypanosoma cruzi Berenice-78 assessed as production of antibody IgG at 7 mg/kg, po BID for 90 days measured up to 30 days by ELISA; type: functional, organism-based; design: dose 7 mg/kg; conditions: Canis lupus familiaris; method in brief: as §1
Canis familiaris [10] = test: Immunostimulatory activity in mongrel dog infected with Trypanosoma cruzi Y assessed as production of antibody IgG at 7 mg/kg, po BID for 90 days measured after 6 months by ELISA; type: functional, organism-based; design: dose 7 mg/kg; conditions: Canis lupus familiaris, in the assay text read “for 60 days” for “for 90 days”; method in brief: as §1
Canis familiaris [11] = test: Immunostimulatory activity in mongrel dog infected with Trypanosoma cruzi Berenice-78 assessed as production of antibody IgG at 12 mg/kg, po BID for 90 days measured after 6 months by ELISA; type: functional, organism-based; design: dose 12 mg/kg; conditions: Canis lupus familiaris; method in brief: as §1
Canis familiaris [12] = test: Immunostimulatory activity in mongrel dog infected with Trypanosoma cruzi Berenice-78 assessed as production of antibody IgG2 at 7 mg/kg, po BID for 90 days measured after 6 months by ELISA; type: functional, organism-based; design: dose 7 mg/kg; conditions: Canis lupus familiaris, in the assay text read “for 60 days” for “for 90 days”; method in brief: as §1
Canis familiaris [13] = test: Toxicity in mongrel dog infected with Trypanosoma cruzi Berenice-78 assessed as weight loss at 12 mg/kg, po BID for 90 days started 12 to 22 days postinfection measured after 1 day; type: organism-based, Canis lupus familiaris; design: dose 12 mg/kg, route oral; conditions: in vivo, 24 h; method in brief: as §2
Trypanosoma cruzi [14] = test: Antitrypanosomal activity against Trypanosoma cruzi Y infected in mongrel dog assessed as reduction in INFgamma production in right atrium at 7 mg/kg, po BID after 180 days by semiquantitative RT-PCR; conditions: Cardiac atrium
Trypanosoma cruzi [15] = test: Antimicrobial activity against Trypanosoma cruzi Y infected in mongrel dog assessed as parasite level in blood of dog at 7 mg/kg, po BID started 12 to 22 days postinfection measured after 30 days by PCR analysis; type: functional
Method in brief: (§4)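 Blood PCR for T. cruzi on treated dogs (n = 5 per group) at 1 and 6 months posttreatment. Each reaction took 2 μl blood DNA template in Tris-HCl pH 9.0, 75 mM KCl, 3.5 mM MgCl2 and 0.2 mM dNTPs. Cycling was 95°C 5 min, then 2 cycles annealing at 30°C, 33 cycles at 40°C, and 72°C 5 min. Products were run on 6% polyacrylamide and silver stained. Reported as rate of positive animals.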

Trypanosoma cruzi [16] = test: Antimicrobial activity against Trypanosoma cruzi Berenice-78 infected in mongrel dog assessed as suppression of microbial proliferation at 12 mg/kg, po BID started 12 to 22 days postinfection measured after 1 day; type: functional, organism-based; design: dose 12 mg/kg
Method in brief: (§5)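 Mongrel dogs, 4 months old, dewormed and vaccinated, were inoculated with 2.0 × 10^3 bloodstream trypomastigotes/kg. Oral b.i.d. (q12h) dosing began 12 to 22 days postinfection, once parasitemia appeared. Dosing ran 90 days at 12 mg/kg and 60 days at 7 mg/kg, with 5 dogs per group. Parasitemia was read by fresh-blood examination of marginal ear vein blood from day 10 of infection until parasites were undetectable.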

Canis familiaris [17] = test: Immunostimulatory activity in mongrel dog infected with Trypanosoma cruzi Berenice-78 assessed as production of antibody IgG at 12 mg/kg, po BID for 90 days measured up to 30 days by ELISA; type: functional, organism-based; design: dose 12 mg/kg; conditions: Canis lupus familiaris; method in brief: as §1
Trypanosoma cruzi [18] = test: Antitrypanosomal activity against Trypanosoma cruzi Y infected in mongrel dog assessed as reduction in INFgamma production in right atrium at 7 mg/kg, po BID after 180 days by semiquantitative RT-PCR; type: functional, organism-based; design: dose 7 mg/kg; conditions: Cardiac atrium
Method in brief: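 Dogs were euthanized 6 months after the end of treatment. RNA was extracted from the right atrium with acid guanidinium thiocyanate-phenol-chloroform. One microgram was DNase treated and reverse transcribed with oligo(dT) for 1 h at 42°C. IFN-γ or IL-10 cDNA was amplified with 1.5 mM MgCl2: 94°C 5 min, n cycles of 94/57/72°C, final extension 72°C 6 min. Expression was scored semiquantitatively against infected untreated and noninfected dogs.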

Canis familiaris [19] = test: Toxicity in mongrel dog infected with Trypanosoma cruzi Berenice-78 assessed as weight loss at 12 mg/kg, po BID for 90 days started 12 to 22 days postinfection measured after 6 months; type: organism-based, Canis lupus familiaris; design: dose 12 mg/kg, route oral; conditions: in vivo, 4383 h; method in brief: as §2
Trypanosoma cruzi [20] = test: Antimicrobial activity against Trypanosoma cruzi Y infected in mongrel dog assessed as suppression of microbial proliferation at 12 mg/kg, po BID started 12 to 22 days postinfection measured after 1 day; type: functional, organism-based; design: dose 12 mg/kg; method in brief: as §5
Canis familiaris [21] = test: Immunostimulatory activity in mongrel dog infected with Trypanosoma cruzi Y assessed as production of antibody IgG2 at 7 mg/kg, po BID for 90 days measured after 6 months by ELISA; type: functional, organism-based; design: dose 7 mg/kg; conditions: Canis lupus familiaris, in the assay text read “for 60 days” for “for 90 days”; method in brief: as §1
Canis familiaris [22] = test: Toxicity in mongrel dog infected with Trypanosoma cruzi Y assessed as weight loss at 12 mg/kg, po BID for 90 days started 12 to 22 days postinfection measured after 6 months; type: organism-based, Canis lupus familiaris; design: dose 12 mg/kg, route oral; conditions: in vivo, 4383 h; method in brief: as §2
Trypanosoma cruzi [23] = test: Antimicrobial activity against Trypanosoma cruzi Y infected in mongrel dog assessed as survival of dog at 12 mg/kg, po BID started 12 to 22 days postinfection measured after 1 day; type: functional; method in brief: as §3
Canis familiaris [24] = test: Immunostimulatory activity in mongrel dog infected with Trypanosoma cruzi Berenice-78 assessed as production of antibody IgG2 at 12 mg/kg, po BID for 90 days measured after 6 months by ELISA; type: functional, organism-based; design: dose 12 mg/kg; conditions: Canis lupus familiaris; method in brief: as §1
Canis familiaris [25] = test: Immunostimulatory activity in mongrel dog infected with Trypanosoma cruzi Y assessed as production of antibody IgG at 12 mg/kg, po BID for 90 days measured after 6 months by ELISA; type: functional, organism-based; design: dose 12 mg/kg; conditions: Canis lupus familiaris; method in brief: as §1
Trypanosoma cruzi [26] = test: Antimicrobial activity against Trypanosoma cruzi Berenice-78 infected in mongrel dog assessed as parasite level in blood of dog at 7 mg/kg, po BID started 12 to 22 days postinfection measured after 30 days by PCR analysis; type: functional; method in brief: as §4
Trypanosoma cruzi [27] = test: Antimicrobial activity against Trypanosoma cruzi Berenice-78 infected in mongrel dog assessed as suppression of microbial proliferation at 7 mg/kg, po BID started 12 to 22 days postinfection measured after 1 day; type: functional, organism-based; design: dose 7 mg/kg; method in brief: as §5
Trypanosoma cruzi [28] = test: Antimicrobial activity against Trypanosoma cruzi Y infected in mongrel dog assessed as suppression of microbial proliferation at 7 mg/kg, po BID started 12 to 22 days postinfection measured after 1 day; type: functional, organism-based; design: dose 7 mg/kg; method in brief: as §5
Canis familiaris [29] = test: Toxicity in mongrel dog infected with Trypanosoma cruzi Y assessed as weight loss at 7 mg/kg, po BID for 90 days started 12 to 22 days postinfection measured after 6 months; type: organism-based, Canis lupus familiaris; design: dose 7 mg/kg, route oral; conditions: in vivo, 4383 h; method in brief: as §2
Trypanosoma cruzi [30] = test: Antitrypanosomal activity against Trypanosoma cruzi Y infected in mongrel dog assessed as reduction in IL10 production in right atrium at 7 mg/kg, po BID after 180 days by semiquantitative RT-PCR; conditions: Cardiac atrium
Trypanosoma cruzi [31] = test: Antimicrobial activity against Trypanosoma cruzi Berenice-78 infected in mongrel dog assessed as survival of dog at 12 mg/kg, po BID started 12 to 22 days postinfection measured after 1 day; type: functional; method in brief: as §3

Question: For O=C(Cn1ccnc1[N+](=O)[O-])NCc1ccccc1 [BENZNIDAZOLE], which Activity (Canis familiaris [1]) is on record?
Answer: Active

Question: And the Activity (Canis familiaris [2])?
Answer: Active

Question: What about the Activity (Canis familiaris [3]) of the same compound?
Answer: Toxic

Question: And the Activity (Canis familiaris [4])?
Answer: Active

Question: What about the Activity (Canis familiaris [5]) of the same compound?
Answer: Non-toxic

Question: What about the Activity (Trypanosoma cruzi [6]) of the same compound?
Answer: 100%

Question: And the Activity (Canis familiaris [7])?
Answer: Active

Question: What about the Activity (Trypanosoma cruzi [8]) of the same compound?
Answer: 100%

Question: What about the Activity (Canis familiaris [9]) of the same compound?
Answer: Active

Question: And the Activity (Canis familiaris [10])?
Answer: Active

Question: What about the Activity (Canis familiaris [11]) of the same compound?
Answer: Active

Question: And the Activity (Canis familiaris [12])?
Answer: Active

Question: And the Activity (Canis familiaris [13])?
Answer: Toxic

Question: What about the Activity (Trypanosoma cruzi [14]) of the same compound?
Answer: Active

Question: And the Activity (Trypanosoma cruzi [15])?
Answer: 0%

Question: And the Activity (Trypanosoma cruzi [16])?
Answer: Non-toxic

Question: What about the Activity (Canis familiaris [17]) of the same compound?
Answer: Active

Question: And the Activity (Trypanosoma cruzi [18])?
Answer: Active

Question: And the Activity (Canis familiaris [19])?
Answer: Non-toxic

Question: What about the Activity (Trypanosoma cruzi [20]) of the same compound?
Answer: Non-toxic

Question: And the Activity (Canis familiaris [21])?
Answer: Active

Question: And the Activity (Canis familiaris [22])?
Answer: Non-toxic

Question: What about the Activity (Trypanosoma cruzi [23]) of the same compound?
Answer: 100%

Question: What about the Activity (Canis familiaris [24]) of the same compound?
Answer: Active

Question: What about the Activity (Canis familiaris [25]) of the same compound?
Answer: Active

Question: What about the Activity (Trypanosoma cruzi [26]) of the same compound?
Answer: 0%

Question: What about the Activity (Trypanosoma cruzi [27]) of the same compound?
Answer: Non-toxic

Question: What about the Activity (Trypanosoma cruzi [28]) of the same compound?
Answer: Non-toxic

Question: What about the Activity (Canis familiaris [29]) of the same compound?
Answer: Non-toxic

Question: And the Activity (Trypanosoma cruzi [30])?
Answer: Active

Question: And the Activity (Trypanosoma cruzi [31])?
Answer: 100%
